The record followed here is ChEMBL document CHEMBL1828629, “Identification of a non-phosphorylated, cell permeable, small molecule ligand for the Stat3 SH2 domain” (Bioorg Med Chem Lett, 2011).

Data set [1] is described as follows: Cytotoxicity against human JJN-3 cells after 72 hrs by MTS assay. Type of data set: functional, cell-based. The following applies: JJN-3, 72 h. On the technique in general: Formazan colour is commonly taken as a measure of viable cells.
A short description of data set [2]: Solubility of the compound in water. The class given is physicochemical. The note with it: buffer.
Data set [3] can be described thus: Lipophilicity, log P of the compound. Type of data set: physicochemical. The note with it: octanol/water.
Data set [4] is described as follows: Cytotoxicity against human MDA468 cells after 72 hrs by MTS assay. The class given is functional, cell-based. The following applies: MDA-MB-468, 72 h.
Data set [5] concerns DU-145. Put plainly: Cytotoxicity against human DU145 cells after 72 hrs by MTS assay. The note with it: DU-145, 72 h. Type of data set: functional, cell-based.
Data set [6] has as its target T1, Signal transducer and activator of transcription 3 (Homo sapiens, UniProt P40763). As to the kind of experiment: Inhibition of STAT3 using fluorescent probe 5-carboxyfluorescein-GpYLPQTV-NH2 after 15 mins by fluorescence polarisation assay.
The target of data set [7] is T2, Signal transducer and activator of transcription 3 (Mus musculus, UniProt P42227). Put plainly: Inhibition of STAT3 in mouse NIH3T3/vSrc nuclear extract assessed as disruption of the Stat3-DNA complex pre-incubated for 30 mins by EMSA analysis. The method, boiled down: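 NIH3T3/vSrc nuclear extracts were pre-incubated with a range of compound concentrations for 30 min at room temperature. They were then incubated with 32P-labelled hSIE probe (c-fos m67 variant) for 30 min at 30 °C and resolved by EMSA. Stat3 DNA-binding bands were quantified as percent of control, and IC50 was derived from those plots.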
(In EMSA bound probe runs differently from free probe, usually more slowly.)

Data set [8] concerns the target T1, Signal transducer and activator of transcription 3. As to the kind of experiment: Inhibition of STAT3 phosphorylation in human MDA468 cells at 100 uM after 24 hrs by Western blotting. Type of data set: cell-based. The following applies: MDA-MB-468. The method, boiled down:
(§1)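 Intact MDA-468 or JJN3 cells were treated for 24 h, with DMSO as the untreated control. Cells were lysed in Tris-HCl/EDTA/1% NP-40/150 mM NaCl for 30 min on ice, freeze-thawed once at −80 °C and centrifuged at 12000g for 15 min. Whole-cell lysates were run on 6.5–15% SDS-PAGE and immunoblotted for pY705Stat3 and total Stat3.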
(A western blot detects proteins with antibodies after separation by electrophoresis.)

Data set [9] addresses T3, Signal transducer and activator of transcription 1 (Mus musculus, UniProt P42225).
T3 sequence (P42225 whole entry): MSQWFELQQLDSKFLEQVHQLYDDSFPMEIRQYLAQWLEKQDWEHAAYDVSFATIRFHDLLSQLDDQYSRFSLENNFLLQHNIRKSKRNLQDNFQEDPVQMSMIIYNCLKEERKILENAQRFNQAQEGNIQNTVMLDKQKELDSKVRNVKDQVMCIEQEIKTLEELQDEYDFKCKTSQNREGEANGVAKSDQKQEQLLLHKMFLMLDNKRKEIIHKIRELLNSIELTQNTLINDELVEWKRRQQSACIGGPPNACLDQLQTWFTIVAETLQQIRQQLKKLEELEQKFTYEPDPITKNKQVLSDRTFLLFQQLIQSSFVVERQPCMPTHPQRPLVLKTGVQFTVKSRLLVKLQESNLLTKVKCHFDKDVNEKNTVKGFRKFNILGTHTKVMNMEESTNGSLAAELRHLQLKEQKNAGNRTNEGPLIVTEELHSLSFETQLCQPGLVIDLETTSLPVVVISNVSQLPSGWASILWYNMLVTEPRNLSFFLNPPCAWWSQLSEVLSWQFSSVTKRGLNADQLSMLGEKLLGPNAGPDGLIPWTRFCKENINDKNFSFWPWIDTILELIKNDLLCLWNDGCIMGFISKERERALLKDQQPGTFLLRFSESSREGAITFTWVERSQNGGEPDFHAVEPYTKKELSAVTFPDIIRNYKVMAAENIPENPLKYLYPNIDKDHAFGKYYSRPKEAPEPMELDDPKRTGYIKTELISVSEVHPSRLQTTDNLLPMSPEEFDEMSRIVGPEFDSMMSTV
Put plainly: Inhibition of mouse STAT1 using fluorescent probe 5-carboxyfluorescein-GpYLPQTV-NH2 after 30 mins by fluorescence polarisation assay.

The nature of data set [10]: Inhibition of mouse STAT5 using fluorescent probe 5-carboxyfluorescein-GpYLPQTV-NH2 after 30 mins by fluorescence polarisation assay.
Data set [11] has as its target T1, Signal transducer and activator of transcription 3. As to the kind of experiment: Inhibition of STAT3 phosphorylation in human JJN-3 cells at 100 uM after 24 hrs by Western blotting. The class given is cell-based. The method, boiled down: as §1
Data set [12] addresses T2, Signal transducer and activator of transcription 3. As to the kind of experiment: Inhibition of mouse STAT3 SH2 domain using fluorescent probe 5-carboxyfluorescein-GpYLPQTV-NH2 after 30 mins by fluorescence polarisation assay.
The target of data set [13] is T1, Signal transducer and activator of transcription 3. The following applies: MDA-MB-468, 20 uM.
For data set [14] the target is unchanged. The note with it: MDA-MB-468, 20 uM. The source holds these as a separate data set.
Data set [15] shares this target. The following applies: JJN-3, 20 uM.
Data set [16] has the same target. The note with it: MDA-MB-468, 20 uM. This is another data set of the same source.
Data set [17] has the same target. The following applies: MDA-MB-468, 20 uM. This is another data set of the same source.
The target is the same in data set [18]. The note with it: JJN3, 20 uM.
Data set [19] shares this target. The note with it: JJN3, 20 uM. This is another data set of the same source.
For data set [20] the target is unchanged. The note with it: JJN3, 20 uM. The source holds these as a separate data set.

SMILES strings stand for the structures. The source made the active and inactive calls. The rule behind the calls is not given here.

T2 sequence (P42227 whole entry): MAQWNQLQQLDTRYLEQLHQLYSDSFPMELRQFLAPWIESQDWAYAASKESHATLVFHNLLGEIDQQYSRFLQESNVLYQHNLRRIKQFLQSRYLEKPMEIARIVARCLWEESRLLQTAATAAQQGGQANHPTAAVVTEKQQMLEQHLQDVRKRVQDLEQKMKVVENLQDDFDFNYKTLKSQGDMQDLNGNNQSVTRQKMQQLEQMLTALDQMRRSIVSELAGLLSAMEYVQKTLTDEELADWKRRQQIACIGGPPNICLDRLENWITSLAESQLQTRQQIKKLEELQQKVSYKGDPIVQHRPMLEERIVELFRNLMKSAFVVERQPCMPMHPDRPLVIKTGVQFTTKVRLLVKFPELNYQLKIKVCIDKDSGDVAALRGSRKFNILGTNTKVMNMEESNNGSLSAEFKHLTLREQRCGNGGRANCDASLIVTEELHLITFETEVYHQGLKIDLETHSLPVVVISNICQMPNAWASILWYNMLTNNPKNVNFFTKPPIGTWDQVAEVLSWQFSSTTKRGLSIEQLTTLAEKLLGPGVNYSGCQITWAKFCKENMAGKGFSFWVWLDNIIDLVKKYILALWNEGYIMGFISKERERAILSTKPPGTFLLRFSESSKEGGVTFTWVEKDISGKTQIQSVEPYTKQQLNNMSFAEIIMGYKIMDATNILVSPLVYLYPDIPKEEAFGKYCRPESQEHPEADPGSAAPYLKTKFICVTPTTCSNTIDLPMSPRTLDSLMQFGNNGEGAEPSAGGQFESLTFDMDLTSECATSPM
T1 sequence (P40763 whole entry): as the sequence (P42227 whole entry) above, with D760E counted along it

What is called EC50 is the concentration at which the effect is half-maximal. Read a high EC50 as a less potent agent. In general, logP refers to the decadic logarithm of the partition coefficient of the neutral form, usually between octanol and water. The low end stands for lower lipophilicity, the high end for higher lipophilicity. For `CN(CC(=O)N(Cc1ccc(C2CCCCC2)cc1)c1ccc(C(=O)O)c(O)c1)S(=O)(=O)c1cccc2ccccc12`, the EC50 in data set [1] was 106 µM; in data set [4] it was 46.5 µM; in data set [5], 74.5 µM. The solubility result in data set [2] was “Insoluble”. The compound also registered a logP in data set [3] of 5.95.
The term Ki denotes the dissociation constant of the complex between target and ligand, obtained from inhibition or displacement. The IC50 is the concentration at which inhibition is half-maximal. As for `CN(CC(=O)N(Cc1ccc(C2CCCCC2)cc1)c1ccc(C(=O)O)c(O)c1)S(=O)(=O)c1cn(C)cn1`, the Ki in data set [6] was > 100 µM. The IC50 in data set [7] is > 300 µM.
Regarding `Cc1ccc(S(=O)(=O)N(C)CC(=O)N(Cc2ccc(C3CCCCC3)cc2)c2ccc(C(=O)O)c(O)c2)cc1`, the inhibition result in [8] and in data set [11] was “Active” each time. For the same compound, the Ki in data set [9] is > 25 µM; in data set [10], > 25 µM; in data set [12], 15 µM.
As to `CN(CC(=O)N(Cc1ccc(C2CCCCC2)cc1)c1ccc(C(=O)O)c(O)c1)S(=O)(=O)c1ccc(F)cc1`, the IC50 in [7] was > 300 µM.
Consider `COc1ccc(S(=O)(=O)N(C)CC(=O)N(Cc2ccc(C3CCCCC3)cc2)c2ccc(C(=O)O)c(O)c2)cc1`, for which the IC50 in data set [7] is 67.4 µM.
In turn, `CN(CC(=O)N(Cc1ccc(C2CCCCC2)cc1)c1ccc(C(=O)O)c(O)c1)S(=O)(=O)c1c(F)c(F)c(F)c(F)c1F` showed an EC50 in [1] of 16.7 µM. The inhibition result in [13], in [14], in data set [15], in [16], in data set [17] and in [18] was “Active” throughout. The inhibition result in data set [19] and in [20] was “Active” in each case. Also, the solubility entry in data set [2] is listed as “soluble”.
In [6], `CN(CC(=O)N(Cc1ccc(C2CCCCC2)cc1)c1ccc(C(=O)O)c(O)c1)S(=O)(=O)c1ccc(-c2ccccc2)cc1` registered a Ki of 6.2 µM. In data set [7], the IC50 worked out at 65.4 µM.
